From ChEMBL document CHEMBL4765329, “Exploration of carbamide derived pyrimidine-thioindole conjugates as potential VEGFR-2 inhibitors with anti-angiogenesis effect” (Eur J Med Chem, 2020)
Activity calls are given as the source filed them. The calls are words filed in the database; no cut-off is given here.

How the values were obtained:
[1] = tested on: A549; assay: cells; conditions: Homo sapiens, A549, 72 h
[2] = tested on: PC-3; assay: cells; conditions: Homo sapiens, PC-3, 72 h
[3] = tested on: MDA-MB-231; assay: cells; conditions: Homo sapiens, MDA-MB-231, 72 h
[4] = tested on: HepG2; assay: cells; conditions: Homo sapiens, HepG2, 72 h
[5] = tested on: HUVEC; assay: Antiangiogenic activity against human HUVEC cells assessed as inhibition of tube formation measured after 16 hrs by matrigel based tube formation assay; type: functional, cell-based; conditions: dose 2.5-5 µM
Procedure, shortened: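 HUVECs were plated on Matrigel with 2.5 and 5 μM test agent, alongside a reference VEGFR-2 inhibitor. Tube networks were imaged, and quantification covered cell-covered area, tube length, branching points and total loops.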

[6] = tested on: HUVEC; assay: Antimigratory activity against human HUVEC cells assessed as inhibition of cell invasion measured by inverted fluorescence microscope based transwell assay; type: functional; conditions: dose 2.5-5 µM
Procedure, shortened: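 A Boyden chamber (transwell) invasion assay used HUVECs passing through Matrigel and a membrane barrier. Treatment was 2.5 and 5 µM, with a reference VEGFR-2 inhibitor as standard. Invaded cells on the bottom side were compared with untreated control.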

[7] = tested on: MDA-MB-231; assay: Antimigratory activity against human MDA-MB-231 cells assessed as inhibition of cell migration at 2.5 uM measured after 24 hrs by phase contrast microscope based wound healing assay; type: functional
Procedure, shortened: (§1)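 Confluent MDA-MB-231 monolayers (DMEM, 10% FBS) were scratched with a sterile pipette tip and then treated. Wound closure was imaged by phase contrast microscopy after 24 h and compared with untreated control.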

[8] = tested on: MDA-MB-231; assay: Antimigratory activity against human MDA-MB-231 cells assessed as inhibition of cell migration at 5 uM measured after 24 hrs by phase contrast microscope based wound healing assay; type: functional
Procedure, shortened: as §1

[9] = tested on: MDA-MB-231; assay: Induction of apoptosis in human MDA-MB-231 cells assessed as induction of morphological changes by measuring chromatin condensation measured after 48 hrs by Hoechst stain based flourescence assay in relative to control; type: functional, cell-based; conditions: dose 2.5-5 µM
Procedure, shortened: (§2)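 MDA-MB-231 cells were treated at 2.5 and 5 µM and stained with Hoechst. Nuclei were examined by fluorescence for chromatin condensation, nuclear shrinkage, and pyknotic or fragmented nuclei against untreated control.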

[10] = tested on: MDA-MB-231; assay: Induction of apoptosis in human MDA-MB-231 cells assessed as induction of morphological changes by measuring nuclear shrinkage and fragmentation in nucleus measured after 48 hrs by Hoechst stain based flourescence assay in relative to control; type: functional, cell-based; conditions: dose 2.5-5 µM
Procedure, shortened: as §2

[11] = tested on: MDA-MB-231; assay: Induction of mitochondrial membrane potential loss in human MDA-MB-231 cells assessed as increase in depolarised cells measured after 48 hrs by JC-1 stain based flow cytometry assay relative to control; type: functional, cell-based; conditions: dose 2.5-5 µM
Procedure, shortened: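 MDA-MB-231 cells were treated at 2.5 and 5 µM and stained with JC-1. Depolarised mitochondria were scored by green monomer signal and healthy mitochondria by red J-aggregates, against control.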

[12] = tested on: MDA-MB-231; assay: Induction of mitochondrial membrane potential loss in human MDA-MB-231 cells assessed as generation of ROS at 2.5 uM measured after 48 hrs by carboxy […] stain based flow cytometry assay relative to control; type: functional, cell-based
Procedure, shortened: (§3)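 MDA-MB-231 cells were treated at several doses and stained with carboxy-H2DCFDA. ROS were read as green DCF fluorescence relative to untreated control.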

[13] = tested on: MDA-MB-231; assay: Induction of mitochondrial membrane potential loss in human MDA-MB-231 cells assessed as generation of ROS at 5 uM measured after 48 hrs by carboxy […] stain based flow cytometry assay relative to control; type: functional, cell-based
Procedure, shortened: as §3

[14] = tested on: MDA-MB-231; assay: Induction of apoptosis in human MDA-MB-231 cells assessed as viable cells at 2.5 uM measured after 48 hrs by Annexin V-FITC/Propidium iodide stain based flow cytometry assay (reference value: 95.3%); type: functional; conditions: read-out: Activity
[15] = tested on: MDA-MB-231; assay: Induction of apoptosis in human MDA-MB-231 cells assessed as early apoptotic cells at 2.5 uM measured after 48 hrs by Annexin V-FITC/Propidium iodide stain based flow cytometry assay (reference value: 3.2%); type: functional
[16] = tested on: MDA-MB-231; assay: Induction of apoptosis in human MDA-MB-231 cells assessed as late apoptotic cells at 2.5 uM measured after 48 hrs by Annexin V-FITC/Propidium iodide stain based flow cytometry assay (reference value: 1.2%); type: functional
[17] = tested on: MDA-MB-231; assay: Induction of apoptosis in human MDA-MB-231 cells assessed as necrotic cells at 2.5 uM measured after 48 hrs by Annexin V-FITC/Propidium iodide stain based flow cytometry assay (reference value: 0.3%); type: functional
[18] = tested on: MDA-MB-231; assay: Induction of apoptosis in human MDA-MB-231 cells assessed as viable cells at 5 uM measured after 48 hrs by Annexin V-FITC/Propidium iodide stain based flow cytometry assay (reference value: 95.3%); type: functional; conditions: read-out: Activity
[19] = tested on: MDA-MB-231; assay: Induction of apoptosis in human MDA-MB-231 cells assessed as early apoptotic cells at 5 uM measured after 48 hrs by Annexin V-FITC/Propidium iodide stain based flow cytometry assay (reference value: 3.2%); type: functional
[20] = tested on: MDA-MB-231; assay: Induction of apoptosis in human MDA-MB-231 cells assessed as late apoptotic cells at 5 uM measured after 48 hrs by Annexin V-FITC/Propidium iodide stain based flow cytometry assay (reference value: 1.2%); type: functional
[21] = tested on: MDA-MB-231; assay: Induction of apoptosis in human MDA-MB-231 cells assessed as necrotic cells at 5 uM measured after 48 hrs by Annexin V-FITC/Propidium iodide stain based flow cytometry assay (reference value: 0.3%); type: functional

SMILES	IC50 [1] [µM]	IC50 [2] [µM]	IC50 [3] [µM]	IC50 [4] [µM]	also measured
O=C(Nc1ccccc1)Nc1nc(Sc2c[nH]c3ccccc23)cc(N2CCOCC2)n1	26.1	14.1	12.1	7.14	
O=C(Nc1ccccc1)Nc1nc(NC2CC2)cc(Sc2c[nH]c3ccccc23)n1	> 50	17.5	7.86	14.3	
COc1ccc(NC(=O)Nc2nc(Sc3c[nH]c4ccccc34)cc(N3CCCC3)n2)cc1	11.8	21.5	13.1	20.3	
COc1ccc(NC(=O)Nc2nc(Nc3cc(OC)cc(OC)c3)cc(Sc3c[nH]c4ccccc34)n2)cc1	> 50	15.1	9.46	17.4	
COc1cc(NC(=O)Nc2nc(Nc3cc(OC)cc(OC)c3)cc(Sc3c[nH]c4ccccc34)n2)cc(OC)c1	> 50	11.6	> 50	24.8	
COc1ccc(NC(=O)Nc2nc(Sc3c[nH]c4ccccc34)cc(N3CCOCC3)n2)cc1	33.4	12.5	7.94	10.3	
CNC(=O)c1cc(Oc2ccc(NC(=O)Nc3ccc(Cl)c(C(F)(F)F)c3)cc2)ccn1 [SORAFENIB]		9.77	11.8	5.78	inhibition [5]: Dose-dependent effect; inhibition [6]: Dose-dependent effect; inhibition [7]: Active; inhibition [8]: Active
Cc1cc(Cl)ccc1NC(=O)Nc1nc(Sc2c[nH]c3ccccc23)cc(N2CCOCC2)n1	> 50	33.8	8.65	8.26	
O=C(Nc1ccc(Cl)cc1)Nc1nc(Sc2c[nH]c3ccccc23)cc(N2CCCC2)n1	6.41	10.4		7.87	inhibition [5]: Dose-dependent effect; inhibition [6]: Dose-dependent effect; inhibition [7]: Active; inhibition [8]: Active; Activity [9]: Dose-dependent effect; Activity [10]: Dose-dependent effect; viability at 2.5 µM [14]: 76.2%; Activity [15]: 19.4%; Activity [16]: 3.8%; Activity [17]: 0.5%; viability at 5 µM [18]: 51.4%; Activity [19]: 36.6%; Activity [20]: 11.2%; Activity [21]: 0.9%; Activity [11]: Active; Activity [12]: Active; Activity [13]: Active
Cc1ccc(NC(=O)Nc2nc(Nc3ccccc3)cc(Sc3c[nH]c4ccccc34)n2)cc1	23.4	18.4	13.4	14.9	
Cc1cc(Cl)ccc1NC(=O)Nc1nc(NC2CC2)cc(Sc2c[nH]c3ccccc23)n1	31.5	11.1	14.6	9.74	
O=C(Nc1ccc(Cl)cc1)Nc1nc(Sc2c[nH]c3ccccc23)cc(N2CCCCC2)n1	18.6	42.5	10.1	14.8	
O=C(Nc1ccccc1)Nc1nc(Sc2c[nH]c3ccccc23)cc(N2CCCCC2)n1	33.1	12.1	8.13	20.9	
O=C(Nc1ccc(Cl)cc1)Nc1nc(Sc2c[nH]c3ccccc23)cc(N2CCOCC2)n1	21.8	28.4	6.93	22.5	
COc1ccc(NC(=O)Nc2nc(Sc3c[nH]c4ccccc34)cc(N3CCCCC3)n2)cc1	13.5	17.4	7.26	17.1	
O=C(Nc1ccccc1)Nc1nc(Nc2ccc(Cl)cc2)cc(Sc2c[nH]c3ccccc23)n1	48.4	32.3	10.3	12.6	
O=C(Nc1ccccc1)Nc1nc(Nc2ccccc2)cc(Sc2c[nH]c3ccccc23)n1	> 50	26.4	35.9	14.4	
Cc1cc(Cl)ccc1NC(=O)Nc1nc(Nc2ccccc2)cc(Sc2c[nH]c3ccccc23)n1	> 50	41.9	17.1	8.37	

Now from value to molecule, other results behind:

IC50 [1] [µM]	IC50 [2] [µM]	IC50 [3] [µM]	IC50 [4] [µM]	SMILES	also measured
30.2	21.6	19.5	8.93	O=C(Nc1ccccc1)Nc1nc(Sc2c[nH]c3ccccc23)cc(N2CCN(c3ccccn3)CC2)n1	
21.2	14.9	7.89	11.4	O=C(Nc1ccccc1)Nc1nc(Sc2c[nH]c3ccccc23)cc(N2CCCC2)n1	
> 50	19.8	34.7	7.64	Cc1cc(Cl)ccc1NC(=O)Nc1nc(Sc2c[nH]c3ccccc23)cc(N2CCN(c3ccccn3)CC2)n1	
25.4	> 50		6.44	Cc1ccc(C)c(NC(=O)Nc2nc(Sc3c[nH]c4ccccc34)cc(N3CCCCC3)n2)c1	Activity [9]: Dose-dependent effect; Activity [10]: Dose-dependent effect; Activity [11]: Active; Activity [12]: Active; Activity [13]: Active
> 50	17.3	19	16.4	Cc1ccc(C)c(NC(=O)Nc2nc(Sc3c[nH]c4ccccc34)cc(N3CCN(Cc4ccccc4)CC3)n2)c1	
> 50	42.5	10.2	8.16	O=C(Nc1ccccc1)Nc1nc(Sc2c[nH]c3ccccc23)cc(N2CCN(Cc3ccccc3)CC2)n1	
> 50	33.4	28.4	11.4	COc1ccc(NC(=O)Nc2nc(Sc3c[nH]c4ccccc34)cc(N3CCN(c4ccccn4)CC3)n2)cc1	
> 50	22.4	22.1	11.7	Cc1cc(Cl)ccc1NC(=O)Nc1nc(Sc2c[nH]c3ccccc23)cc(N2CCN(Cc3ccccc3)CC2)n1	
42.3	16.7	8.92	21.4	COc1ccc(NC(=O)Nc2nc(Sc3c[nH]c4ccccc34)cc(N3CCN(Cc4ccccc4)CC3)n2)cc1	
8.93	12.9	9.44	7.15	Cc1cc(Cl)ccc1NC(=O)Nc1nc(Sc2c[nH]c3ccccc23)cc(N2CCCC2)n1	
